Measured values gathered from unrelated publications.
Target: Homeodomain-interacting protein kinase 2 (HIPK2, Homo sapiens, UniProt Q9H2X6)

Cn1cc(-c2cccc(N3CCc4c(sc5c4CC(C)(C)C5)C3=O)c2CO)cc(Nc2ccncn2)c1=O
inhibition (enzyme activity; inhibitor; 1 µM): -4%

CC(C)(C)c1cc(C=C(C#N)C#N)cc(Br)c1O
remaining activity (enzyme activity; inhibitor; 0.5 µM): 110%

COc1ncccc1-c1cnn2ccc(N3CCN(C(=O)OC(C)C)CC3)nc12
remaining binding (binding; competition with immobilised ligand; 1 µM): 88%

Cc1nn(C)cc1-c1nc2c(N3CCN(Cc4ccc(Cl)cc4)CC3)c(Cl)cnc2[nH]1
remaining binding (binding; competition with immobilised ligand; 1 µM): 70%

Nc1ncc(-c2nc(N3CCOCC3)nc(N3CCOCC3)n2)c(C(F)F)n1
remaining binding (binding; competition with immobilised ligand; 10 µM): 59%

Cn1cncc1[C@@](O)(COc1ccc(C#N)cc1-c1ccc(OC(F)(F)F)cc1)c1ccc(C#N)cc1
remaining binding (cell-free assay; competition with immobilised ligand; 1 µM): 100%

Cn1cc(-c2cc(F)cc(N3CCn4c(cc5c4CCCC5)C3=O)c2CO)cc(Nc2ccc(N3CCN(C4COC4)CC3)cn2)c1=O
inhibition (enzyme activity; inhibitor; 0.1 µM): 9%

N#CC1(c2ccccn2)CCN(Cc2cc(C(=O)O)c(=O)n3ccccc23)CC1
remaining binding (cell-free assay; competition with immobilised ligand; 1 µM): 66%

O=c1[nH]c2ccccc2n1C1CCN(Cc2ccc(-c3[nH]c4cc5ncnc5cc4nc3-c3ccccc3)cc2)CC1
remaining signal (cell-free assay; 0.5 µM): 110%
